Data from ChEMBL document CHEMBL3286281, “Amino derivatives of glycyrrhetinic acid as potential inhibitors of cholinesterases” (Bioorg Med Chem, 2014).

Legend:
[1] = target: Cholinesterase (Equus caballus, UniProt P81908); experiment: Inhibition of equine serum BChE using butyrylthiocholine iodide as substrate after 20 mins measured for 1 min interval for 30 mins by Ellman's method
[2] = target: Acetylcholinesterase (Electrophorus electricus, UniProt O42275); experiment: Inhibition of Electrophorus electricus AChE using acetylthiocholine iodide as substrate after 20 mins measured for 1 min interval for 30 mins by Ellman's method
[3] = Selectivity ratio of Ki for Electrophorus electricus AChE to Ki for equine serum BChE
In short: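 Ki from Ellman kinetics at pH 8.0 and 30 °C after 20 min enzyme–inhibitor–DTNB preincubation. Inhibitor at several concentrations plus a water blank; ATChI or BTChI at 0.9375, 0.625, 0.325 and 0.1875 mM. A415 read every 1 min for 30 min, in triplicate. Ki from Lineweaver-Burk, Dixon and Cornish-Bowden plots; F = Ki(AChE)/Ki(BChE).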

[4] = Solubility of the compound; format: physicochemical

Sequence of Cholinesterase (P81908 whole entry): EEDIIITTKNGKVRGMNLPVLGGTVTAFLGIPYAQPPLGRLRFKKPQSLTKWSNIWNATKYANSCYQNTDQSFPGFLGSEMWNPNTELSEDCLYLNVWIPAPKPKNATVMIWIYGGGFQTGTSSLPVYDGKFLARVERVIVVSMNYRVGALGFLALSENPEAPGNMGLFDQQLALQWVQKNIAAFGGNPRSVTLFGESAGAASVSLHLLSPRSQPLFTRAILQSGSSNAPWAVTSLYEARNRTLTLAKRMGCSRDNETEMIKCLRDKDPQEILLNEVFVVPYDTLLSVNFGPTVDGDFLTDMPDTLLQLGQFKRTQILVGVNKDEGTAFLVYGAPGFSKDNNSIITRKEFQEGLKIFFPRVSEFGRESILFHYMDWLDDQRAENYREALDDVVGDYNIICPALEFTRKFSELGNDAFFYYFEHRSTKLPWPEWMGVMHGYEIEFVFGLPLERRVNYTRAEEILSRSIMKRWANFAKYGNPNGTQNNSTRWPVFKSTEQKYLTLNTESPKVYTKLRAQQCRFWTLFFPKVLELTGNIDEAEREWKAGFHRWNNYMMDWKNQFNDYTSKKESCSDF
Sequence of Acetylcholinesterase (O42275 whole entry): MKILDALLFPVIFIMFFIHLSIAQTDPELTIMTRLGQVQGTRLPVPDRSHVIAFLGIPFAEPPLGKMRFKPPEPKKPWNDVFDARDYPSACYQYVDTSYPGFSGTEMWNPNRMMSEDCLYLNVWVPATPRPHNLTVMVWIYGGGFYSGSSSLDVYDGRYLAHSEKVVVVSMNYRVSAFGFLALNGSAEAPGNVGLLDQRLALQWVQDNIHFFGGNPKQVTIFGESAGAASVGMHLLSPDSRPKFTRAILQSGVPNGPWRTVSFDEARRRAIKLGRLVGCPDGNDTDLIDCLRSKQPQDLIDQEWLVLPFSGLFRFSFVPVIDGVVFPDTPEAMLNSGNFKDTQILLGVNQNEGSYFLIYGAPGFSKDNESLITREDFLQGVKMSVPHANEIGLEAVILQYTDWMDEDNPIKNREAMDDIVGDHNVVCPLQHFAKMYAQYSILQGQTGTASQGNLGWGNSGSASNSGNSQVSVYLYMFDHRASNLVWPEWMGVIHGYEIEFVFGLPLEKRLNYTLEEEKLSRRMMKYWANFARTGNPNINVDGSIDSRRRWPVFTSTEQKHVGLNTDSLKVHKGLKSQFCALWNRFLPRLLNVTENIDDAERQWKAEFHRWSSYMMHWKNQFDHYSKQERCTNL

## CC1(C)[C@@H](O)CC[C@]2(C)[C@H]3C(=O)C=C4[C@@H]5C[C@@](C)(C(=O)O)CC[C@]5(C)CC[C@@]4(C)[C@]3(C)CC[C@@H]12 [ENOXOLONE]
[1]
  Ki: > 100 µM
[2]
  Ki: > 100 µM

## COC(=O)[C@@]1(C)CC[C@]2(C)CC[C@]3(C)C(=CC(=O)[C@@H]4[C@@]5(C)CC[C@H](OC(=O)[C@H](C)N)C(C)(C)[C@@H]5CC[C@]43C)[C@@H]2C1 [listing 1 of 3 here]
[1]
  Ki: > 100 µM
[2]
  Ki: 20.8 µM

## COC(=O)[C@@]1(C)CC[C@]2(C)CC[C@]3(C)C(=CC(=O)[C@@H]4[C@@]5(C)CC[C@H](OC(=O)[C@@H](N)CCCCN)C(C)(C)[C@@H]5CC[C@]43C)[C@@H]2C1
[1]
  Ki: > 100 µM
[2]
  Ki: 20 µM
[3]
  Ratio Ki: < 0.2

## COC(=O)CC[C@H](N)C(=O)O[C@H]1CC[C@]2(C)[C@H]3C(=O)C=C4[C@@H]5C[C@@](C)(C(=O)OC)CC[C@]5(C)CC[C@@]4(C)[C@]3(C)CC[C@H]2C1(C)C
[4]
  solubility: Insoluble

## COC(=O)[C@@]1(C)CC[C@]2(C)CC[C@]3(C)C(=CC(=O)[C@@H]4[C@@]5(C)CC[C@H](OC(=O)[C@@H](N)CC(=O)OCc6ccccc6)C(C)(C)[C@@H]5CC[C@]43C)[C@@H]2C1
[1]
  Ki: > 100 µM
[2]
  Ki: 28.1 µM
[3]
  Ratio Ki: < 0.28

## CCOC(=O)[C@@]1(C)CC[C@]2(C)CC[C@]3(C)C(=CC(=O)[C@@H]4[C@@]5(C)CC[C@H](OC(=O)[C@H](N)Cc6c[nH]c7ccccc67)C(C)(C)[C@@H]5CC[C@]43C)[C@@H]2C1
[1]
  Ki: > 100 µM
[2]
  Ki: 11.7 µM
[3]
  Ratio Ki: < 0.12

## CC1(C)[C@@H](O)CC[C@]2(C)[C@H]3C(=O)C=C4[C@@H]5C[C@@](C)(C(=O)NCCN)CC[C@]5(C)CC[C@@]4(C)[C@]3(C)CC[C@@H]12
[1]
  Ki: > 100 µM
[2]
  Ki: > 100 µM

## COC(=O)[C@@]1(C)CC[C@]2(C)CC[C@]3(C)C(=CC(=O)[C@@H]4[C@@]5(C)CC[C@H](OC(=O)[C@@H](N)CCC(=O)O)C(C)(C)[C@@H]5CC[C@]43C)[C@@H]2C1
[1]
  Ki: > 100 µM
[2]
  Ki: 18.9 µM
[3]
  Ratio Ki: < 0.19

## COC(=O)[C@@]1(C)CC[C@]2(C)CC[C@]3(C)C(=CC(=O)[C@@H]4[C@@]5(C)CC[C@H](OC(=O)CN)C(C)(C)[C@@H]5CC[C@]43C)[C@@H]2C1
[1]
  Ki: > 100 µM
[2]
  Ki: 19.8 µM
[3]
  Ratio Ki: < 0.2

## COC(=O)[C@@]1(C)CC[C@]2(C)CC[C@]3(C)C(=CC(=O)[C@@H]4[C@@]5(C)CC[C@H](OC(=O)[C@@H](N)CSCc6ccccc6)C(C)(C)[C@@H]5CC[C@]43C)[C@@H]2C1
[1]
  Ki: > 100 µM
[2]
  Ki: 40.6 µM
[3]
  Ratio Ki: < 0.41

## CC1(C)[C@@H](O)CC[C@]2(C)[C@H]3C(=O)C=C4[C@@H]5C[C@@](C)(C(=O)OC/C=C/CBr)CC[C@]5(C)CC[C@@]4(C)[C@]3(C)CC[C@@H]12
[1]
  Ki: > 40 µM
[2]
  Ki: 29.6 µM
[3]
  Ratio Ki: < 0.74

## CC(C)(C)OC(=O)NCCCNC(=O)[C@@]1(C)CC[C@]2(C)CC[C@]3(C)C(=CC(=O)[C@@H]4[C@@]5(C)CC[C@H](O)C(C)(C)[C@@H]5CC[C@]43C)[C@@H]2C1
[1]
  Ki: > 10 µM
[2]
  Ki: > 10 µM

## CCOC(=O)[C@@]1(C)CC[C@]2(C)CC[C@]3(C)C(=CC(=O)[C@@H]4[C@@]5(C)CC[C@H](OC(=O)[C@H](Cc6ccccc6)NC(=O)OC(C)(C)C)C(C)(C)[C@@H]5CC[C@]43C)[C@@H]2C1
[1]
  Ki: > 2 µM
[2]
  Ki: > 2 µM

## COC(=O)[C@@]1(C)CC[C@]2(C)CC[C@]3(C)C(=CC(=O)[C@@H]4[C@@]5(C)CC[C@H](OC(=O)[C@@H](N)CC(C)C)C(C)(C)[C@@H]5CC[C@]43C)[C@@H]2C1
[4]
  solubility: Insoluble

## CCOC(=O)[C@@]1(C)CC[C@]2(C)CC[C@]3(C)C(=CC(=O)[C@@H]4[C@@]5(C)CC[C@H](OC(=O)[C@@H](N)Cc6ccccc6)C(C)(C)[C@@H]5CC[C@]43C)[C@@H]2C1
[1]
  Ki: > 100 µM
[2]
  Ki: 13.7 µM
[3]
  Ratio Ki: < 0.14

## COC(=O)[C@@]1(C)CC[C@]2(C)CC[C@]3(C)C(=CC(=O)[C@@H]4[C@@]5(C)CC[C@H](OC(=O)[C@@H]6CCCN6)C(C)(C)[C@@H]5CC[C@]43C)[C@@H]2C1
[1]
  Ki: > 100 µM
[2]
  Ki: 23.5 µM
[3]
  Ratio Ki: < 0.24

## CC1(C)[C@@H](OC(=O)CN)CC[C@]2(C)[C@H]3C(=O)C=C4[C@@H]5C[C@@](C)(C(=O)O)CC[C@]5(C)CC[C@@]4(C)[C@]3(C)CC[C@@H]12
[1]
  Ki: > 100 µM
[2]
  Ki: > 100 µM

## CC1(C)[C@@H](O)CC[C@]2(C)[C@H]3C(=O)C=C4[C@@H]5C[C@@](C)(C(=O)NCCCCN)CC[C@]5(C)CC[C@@]4(C)[C@]3(C)CC[C@@H]12
[1]
  Ki: 74.3 µM
[2]
  Ki: 41.8 µM
[3]
  Ratio Ki: 0.56

## C=CCCOC(=O)[C@@]1(C)CC[C@]2(C)CC[C@]3(C)C(=CC(=O)[C@@H]4[C@@]5(C)CC[C@H](O)C(C)(C)[C@@H]5CC[C@]43C)[C@@H]2C1
[1]
  Ki: > 100 µM
[2]
  Ki: 14.9 µM
[3]
  Ratio Ki: < 0.15

## C[C@H](N)C(=O)O[C@H]1CC[C@]2(C)[C@H]3C(=O)C=C4[C@@H]5C[C@@](C)(C(=O)O)CC[C@]5(C)CC[C@@]4(C)[C@]3(C)CC[C@H]2C1(C)C
[1]
  Ki: > 100 µM
[2]
  Ki: 24 µM
[3]
  Ratio Ki: < 0.24

## CC1(C)[C@@H](O)CC[C@]2(C)[C@H]3C(=O)C=C4[C@@H]5C[C@@](C)(C(=O)NCCCCCN)CC[C@]5(C)CC[C@@]4(C)[C@]3(C)CC[C@@H]12
[1]
  Ki: > 100 µM
[2]
  Ki: > 100 µM

## COC(=O)[C@@]1(C)CC[C@]2(C)CC[C@]3(C)C(=CC(=O)[C@@H]4[C@@]5(C)CC[C@H](OC(=O)[C@@H](C)N)C(C)(C)[C@@H]5CC[C@]43C)[C@@H]2C1
[1]
  Ki: > 100 µM
[2]
  Ki: 17.7 µM
[3]
  Ratio Ki: < 0.18

## COC(=O)[C@@]1(C)CC[C@]2(C)CC[C@]3(C)C(=CC(=O)[C@@H]4[C@@]5(C)CC[C@H](OC(=O)[C@H](C)N)C(C)(C)[C@@H]5CC[C@]43C)[C@@H]2C1 [listing 2 of 3 here]
[3]
  Ratio Ki: < 0.21

## COC(=O)[C@@]1(C)CC[C@]2(C)CC[C@]3(C)C(=CC(=O)[C@@H]4[C@@]5(C)CC[C@H](OC(=O)[C@H](C)N)C(C)(C)[C@@H]5CC[C@]43C)[C@@H]2C1 [listing 3 of 3 here]
[4]
  solubility: Insoluble

## CC1(C)[C@@H](O)CC[C@]2(C)[C@H]3C(=O)C=C4[C@@H]5C[C@@](C)(C(=O)OCCBr)CC[C@]5(C)CC[C@@]4(C)[C@]3(C)CC[C@@H]12
[1]
  Ki: > 100 µM
[2]
  Ki: 23.8 µM
[3]
  Ratio Ki: < 0.24

## CNCC(=O)O[C@H]1CC[C@]2(C)[C@H]3C(=O)C=C4[C@@H]5C[C@@](C)(C(=O)OC)CC[C@]5(C)CC[C@@]4(C)[C@]3(C)CC[C@H]2C1(C)C
[1]
  Ki: > 100 µM
[2]
  Ki: 20.4 µM
[3]
  Ratio Ki: < 0.21

## COC(=O)[C@@]1(C)CC[C@]2(C)CC[C@]3(C)C(=CC(=O)[C@@H]4[C@@]5(C)CC[C@H](OC(=O)[C@@H](N)CC(=O)O)C(C)(C)[C@@H]5CC[C@]43C)[C@@H]2C1
[1]
  Ki: > 100 µM
[2]
  Ki: 16.2 µM
[3]
  Ratio Ki: < 0.16

## CC1(C)[C@@H](O)CC[C@]2(C)[C@H]3C(=O)C=C4[C@@H]5C[C@@](C)(C(=O)O/C(=N\C6CCCCC6)NC6CCCCC6)CC[C@]5(C)CC[C@@]4(C)[C@]3(C)CC[C@@H]12
[1]
  Ki: > 10 µM
[2]
  Ki: > 10 µM

## COC(=O)[C@@]1(C)CC[C@]2(C)CC[C@]3(C)C(=CC(=O)[C@@H]4[C@@]5(C)CC[C@H](OC(=O)[C@@H](N)Cc6ccccc6)C(C)(C)[C@@H]5CC[C@]43C)[C@@H]2C1
[1]
  Ki: > 100 µM
[2]
  Ki: 20.7 µM
[3]
  Ratio Ki: < 0.21
